Key:
Acetylcholinesterase [1] = target: T1, Acetylcholinesterase (Homo sapiens, UniProt P22303); test: Inhibition of AChE in human erythrocytes using acetylthiocholineiodide as substrate pre-incubated for 10 mins followed by substrate addition and measured for 6 mins by DTNB reagent based Ellman's method; assay type: cell-based, Erythrocyte
Cholinesterase [2] = target: T2, Cholinesterase (Homo sapiens, UniProt P06276); test: Inhibition of BuChE in human serum using butyrylthiocholineiodide as substrate pre-incubated for 10 mins followed by substrate addition and measured for 6 mins by DTNB reagent based Ellman's method; assay type: cell-free
T2 sequence (P06276 whole entry): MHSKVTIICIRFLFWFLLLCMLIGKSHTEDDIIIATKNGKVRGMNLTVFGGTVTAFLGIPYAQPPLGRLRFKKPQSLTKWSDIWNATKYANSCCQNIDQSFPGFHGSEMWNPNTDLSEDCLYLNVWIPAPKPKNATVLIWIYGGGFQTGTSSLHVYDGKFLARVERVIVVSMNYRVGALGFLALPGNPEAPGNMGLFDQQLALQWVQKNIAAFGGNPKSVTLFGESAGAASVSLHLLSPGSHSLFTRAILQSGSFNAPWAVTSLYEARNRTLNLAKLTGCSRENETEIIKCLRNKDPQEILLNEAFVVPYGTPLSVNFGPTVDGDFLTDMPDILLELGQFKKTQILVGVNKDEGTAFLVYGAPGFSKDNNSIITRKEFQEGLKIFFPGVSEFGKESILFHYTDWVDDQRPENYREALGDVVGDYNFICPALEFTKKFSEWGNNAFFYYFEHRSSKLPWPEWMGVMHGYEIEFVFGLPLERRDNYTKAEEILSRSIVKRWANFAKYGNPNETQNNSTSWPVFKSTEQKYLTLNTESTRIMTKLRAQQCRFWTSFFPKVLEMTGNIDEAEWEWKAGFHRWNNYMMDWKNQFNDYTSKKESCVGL
Summary of the method: (§1)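 AChE from human erythrocytes at 0.25 U/ml in 20 mM HEPES pH 8 with 0.1% Triton X-100, or BuChE from human serum at 0.25 U/ml in 0.1% gelatine. Substrate ATCI or BTCI at […], DTNB […], in 0.1 M PBS pH 7.4. Enzyme and inhibitor (DMSO stock, five concentrations) preincubated 10 min, then substrate added; rate followed 6 min at 37 °C. Non-enzymatic blank subtracted. Triplicates; IC50 from log concentration–percent inhibition curves.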

[3] = Permeability of the compound measured after 16 hrs by PAMPA-BBB assay
Acetylcholinesterase [4] = target: T1, Acetylcholinesterase; test: Non-competitive inhibition of AChE in human erythrocytes measured at 2 mins interval for 10 mins by Dixon plot analysis; assay type: cell-based, Erythrocyte
Summary of the method: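 Human AChE kinetics in the Ellman DTNB assay. Inhibitor at 25, 50 and 100 nM, each with six ATCI concentrations, against an inhibitor-free series. Activity read every 2 min over 10 min. Km and Vmax from Michaelis–Menten non-linear regression; mechanism from Lineweaver–Burk plots; Ki from Dixon plot over four inhibitor concentrations and from slope/intercept replots. Triplicate.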

[5] = Neuroprotective activity in human MC65 cells cultured in TC-deficient medium assessed as inhibition of TC-deficiency induced oxidative stress by measuring increase in cell viability at 60 to 80 uM measured after 12 hrs by MTT assay relative to cells cultured in tetracycline containing medium; assay type: functional; settings: dose 60-80 µM
Summary of the method: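 MC65 cells grown in MEM, PBS-washed and resuspended in MEM, then seeded at 5×10⁴ cells/well with or without TC. Compounds (80–1 μM) added to TC-free wells and incubated 12 h at 37 °C. MTT (5 mg/ml) added for a further 4 h; formazan dissolved in DMSO:H₂O 1:1 and read at 570 nm. Viability expressed as % of +TC control. Triplicate wells, three runs.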

Acetylcholinesterase [6] = target: T1, Acetylcholinesterase; test: Inhibition of AChE (unknown origin) by DTNB reagent based Ellman's method
Summary of the method: as §1, with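 “Ellman assay with DTNB read at 412 nm. AChE” for “AChE”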

Cholinesterase [7] = target: T2, Cholinesterase; test: Inhibition of BuChE (unknown origin) by DTNB reagent based Ellman's method
Summary of the method: as §1, with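 “Ellman assay with DTNB read at 412 nm. AChE” for “AChE”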

T1 sequence (P22303 whole entry): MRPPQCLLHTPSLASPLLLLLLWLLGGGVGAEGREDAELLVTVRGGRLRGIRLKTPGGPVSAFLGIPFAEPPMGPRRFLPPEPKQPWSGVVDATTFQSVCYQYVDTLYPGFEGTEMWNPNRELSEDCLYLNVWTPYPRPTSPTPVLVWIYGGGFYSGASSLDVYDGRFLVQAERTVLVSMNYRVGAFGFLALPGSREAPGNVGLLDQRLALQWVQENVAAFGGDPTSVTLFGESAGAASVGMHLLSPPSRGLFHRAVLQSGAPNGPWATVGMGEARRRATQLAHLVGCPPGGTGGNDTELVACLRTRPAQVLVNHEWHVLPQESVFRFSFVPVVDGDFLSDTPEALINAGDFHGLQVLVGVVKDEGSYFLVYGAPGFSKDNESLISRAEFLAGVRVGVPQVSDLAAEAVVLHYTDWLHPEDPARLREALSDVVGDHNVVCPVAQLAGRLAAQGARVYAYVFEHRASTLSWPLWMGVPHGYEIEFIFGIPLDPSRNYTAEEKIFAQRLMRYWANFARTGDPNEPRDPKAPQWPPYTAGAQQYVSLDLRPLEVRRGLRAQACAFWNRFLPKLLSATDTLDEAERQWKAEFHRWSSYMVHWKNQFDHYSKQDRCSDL

| SMILES | IC50 (Acetylcholinesterase [1]) | IC50 (Cholinesterase [2]) | further results |
| --- | --- | --- | --- |
| CCOC(=O)c1c(C)nc(N2CCN(S(=O)(=O)c3ccc(N)c(F)c3)CC2)nc1-c1ccccc1 | > 0.2 µM | > 0.2 µM | – |
| CCOC(=O)c1c(C)nc(N2CCN(S(=O)(=O)c3ccc(NC(C)=O)cc3)CC2)nc1-c1ccc(OC)cc1 | 0.132 µM | > 0.2 µM | – |
| CCOC(=O)c1c(C)nc(N2CCN(S(=O)(=O)c3ccc(NC(C)=O)c(F)c3)CC2)nc1-c1ccc(OC)cc1 | 0.0919 µM | 0.168 µM | – |
| CCOC(=O)c1c(C)nc(N2CCN(S(=O)(=O)c3ccc(N)cc3)CC2)nc1-c1ccccc1 | > 0.2 µM | > 0.2 µM | – |
| CCOC(=O)c1c(C)nc(N2CCN(S(=O)(=O)c3ccc(NC(C)=O)c(OC)c3)CC2)nc1-c1ccc(OC)c(OC)c1 | 0.0792 µM | > 0.2 µM | – |
| CCOC(=O)c1c(C)nc(N2CCN(S(=O)(=O)c3ccc(N)c(OC)c3)CC2)nc1-c1ccc(OC)cc1 | 0.0685 µM | 0.187 µM | – |
| CCOC(=O)c1c(C)nc(N2CCN(S(=O)(=O)c3ccc(N)c(Cl)c3)CC2)nc1-c1ccccc1 | 0.0791 µM | 0.137 µM | – |
| CCOC(=O)c1c(C)nc(N2CCN(S(=O)(=O)c3ccc(NC(C)=O)c(Cl)c3)CC2)nc1-c1ccc(OC)cc1 | 0.0876 µM | > 0.2 µM | – |
| CCOC(=O)c1c(C)nc(N2CCN(S(=O)(=O)c3ccc(N)c(Cl)c3)CC2)nc1-c1ccc(OC)cc1 | 0.0779 µM | 0.178 µM | – |
| CCOC(=O)c1c(C)nc(N2CCN(S(=O)(=O)c3ccc(NC(C)=O)c(OC)c3)CC2)nc1-c1ccccc1 | 0.079 µM | 0.184 µM | – |
| CCOC(=O)c1c(C)nc(N2CCN(S(=O)(=O)c3ccc(NC(C)=O)c(OC)c3)CC2)nc1-c1ccc(OC)cc1 | 0.0793 µM | 0.194 µM | – |
| CCOC(=O)c1c(C)nc(N2CCN(S(=O)(=O)c3ccc(N)c(Cl)c3)CC2)nc1-c1ccc(OC)c(OC)c1 | 0.0514 µM | 0.153 µM | Papp at 16 h [3]: 23.7 ×10⁻⁶ cm/s |
| CCOC(=O)c1c(C)nc(N2CCN(S(=O)(=O)c3ccc(NC(C)=O)c(Cl)c3)CC2)nc1-c1ccccc1 | 0.144 µM | 0.156 µM | – |
| CCOC(=O)c1c(C)nc(N2CCN(S(=O)(=O)c3ccc(N)c(OC)c3)CC2)nc1-c1ccc(OC)c(OC)c1 | 0.0856 µM | > 0.2 µM | – |
| CCOC(=O)c1c(C)nc(N2CCN(S(=O)(=O)c3ccc(NC(C)=O)cc3)CC2)nc1-c1ccccc1 | 0.118 µM | > 0.2 µM | – |
| CCOC(=O)c1c(C)nc(N2CCN(S(=O)(=O)c3ccc(N)c(OC)c3)CC2)nc1-c1ccccc1 | 0.0846 µM | 0.184 µM | – |
| CCOC(=O)c1c(C)nc(N2CCN(S(=O)(=O)c3ccc(NC(C)=O)c(Cl)c3)CC2)nc1-c1ccc(OC)c(OC)c1 | 0.0473 µM | 0.159 µM | Ki (Acetylcholinesterase [4]): 0.008 µM; Activity [5]: 99.41%; Papp at 16 h [3]: 24.3 ×10⁻⁶ cm/s |
| CCOC(=O)c1c(C)nc(N2CCN(S(=O)(=O)c3ccc(N)cc3)CC2)nc1-c1ccc(OC)c(OC)c1 | 0.068 µM | > 0.2 µM | – |
| CCOC(=O)c1c(C)nc(N2CCN(S(=O)(=O)c3ccc(NC(C)=O)c(F)c3)CC2)nc1-c1ccc(OC)c(OC)c1 | 0.0765 µM | 0.186 µM | – |
| CCOC(=O)c1c(C)nc(N2CCN(S(=O)(=O)c3ccc(NC(C)=O)c(F)c3)CC2)nc1-c1ccccc1 | 0.0974 µM | 0.194 µM | – |
| CCOC(=O)c1c(C)nc(N2CCN(S(=O)(=O)c3ccc(N)c(F)c3)CC2)nc1-c1ccc(OC)cc1 | 0.101 µM | 0.157 µM | – |
| CCOC(=O)c1c(C)nc(N2CCN(S(=O)(=O)c3ccc(NC(C)=O)cc3)CC2)nc1-c1ccc(OC)c(OC)c1 | 0.0888 µM | 0.167 µM | – |
| CCOC(=O)c1c(C)nc(N2CCN(S(=O)(=O)c3ccc(N)c(F)c3)CC2)nc1-c1ccc(OC)c(OC)c1 | 0.0661 µM | 0.177 µM | – |
| CCc1ccc(NC(=O)COc2c(Cl)cc(Cl)cc2S(=O)(=O)N2CCN(C(=O)c3ccco3)CC2)cc1 | – | – | IC50 (Acetylcholinesterase [6]): 5.54 µM; IC50 (Cholinesterase [7]): 9.15 µM |
| CCOC(=O)c1c(C)nc(N2CCN(S(=O)(=O)c3ccc(N)cc3)CC2)nc1-c1ccc(OC)cc1 | 0.0719 µM | 0.192 µM | – |

— ChEMBL document CHEMBL4732210, “Discovery of new phenyl sulfonyl-pyrimidine carboxylate derivatives as the potential multi-target drugs with effective anti-Alzheimer's action: Design, synthesis, crystal structure and in-vitro biological evaluation” (Eur J Med Chem, 2021)
